In ChEMBL document CHEMBL2016445, “Discovery of a novel class of potent and orally bioavailable sphingosine 1-phosphate receptor 1 antagonists” (J Med Chem, 2012):

Columns and labels:
[1] = biological target: T1, Sphingosine 1-phosphate receptor 1 (Homo sapiens, UniProt P21453); assay: Antagonist activity at S1P1 receptor expressed in HEK293 cells assessed as inhibition of S1P-induced cAMP response after 90 mins by spectrophotometry; assay type: functional, cell-based
[2] = Drug uptake in nu/nu homozygous mouse plasma at 100 mg/kg, po as a suspension in 10% NMP/corn oil after 4 hrs by HPLC/MS/MS analysis; assay type: ADME, organism-based; design: dose 100 mg/kg, route oral
Method in brief: (§1)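 Female Nu/Nu mice (~8 wk, 20-22 g) given a single 100 mpk oral dose at 10 mL/kg. Vehicles: 10% EtOH/45% or 40% PEG400/water + 1 molar equiv HCl, 10% EtOH/40% PEG400/20% Captisol + HCl, or 10% NMP/90% corn oil. Heparinized blood collected 1 and 4 h post-dose; plasma analysed by HPLC/MS/MS.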

[3] = Drug uptake in nu/nu homozygous mouse plasma at 100 mg/kg, po as a suspension in 10% NMP/corn oil after 24 hrs by HPLC/MS/MS analysis; assay type: ADME, organism-based; design: dose 100 mg/kg, route oral
[4] = Drug uptake in nu/nu homozygous mouse plasma at 100 mg/kg, po as a suspension in 10% NMP/corn oil after 1 hr by HPLC/MS/MS analysis; assay type: ADME, organism-based; design: dose 100 mg/kg, route oral; method in brief: as §1
Cytochrome P450 2C9 = Cytochrome P450 2C9 (Homo sapiens, UniProt P11712); assay: Inhibition of human CYP2C9 using tolbutamide as substrate by LC/MS/MS analysis; assay type: ADME
Method in brief: (§2)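 Pooled human liver microsomes in 100 mM potassium phosphate, pH 7.4, at 37 °C with 1000 µM NADPH for 15 min. Microsomes 0.15 mg/mL for CYP2C9 and CYP2D6, 0.25 mg/mL for CYP3A4. Inhibitor tested at six concentrations (0.2–50 µM). Reactions quenched with acetonitrile; metabolite measured by LC/MS/MS; IC50 from 4-parameter sigmoidal fit.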

Cytochrome P450 2D6 = Cytochrome P450 2D6 (Homo sapiens, UniProt P10635); assay: Inhibition of human CYP2D6 using bufuralol as substrate by LC/MS/MS analysis; assay type: ADME; method in brief: as §2
Cytochrome P450 3A4 = Cytochrome P450 3A4 (Homo sapiens, UniProt P08684); assay: Inhibition of human CYP3A4 using testosterone as substrate by LC/MS/MS analysis; assay type: ADME; method in brief: as §2
[5] = biological target: T1, Sphingosine 1-phosphate receptor 1; assay: Antagonist activity at S1P1 receptor expressed in HEK293 cells assessed as inhibition of S1P-induced tango beta-arrestin recruitment preincubated for 30 mins prior S1P addition measured after 16 to 18 hrs by luciferase reporter gene assay; assay type: functional, cell-based
[6] = biological target: Sphingosine 1-phosphate receptor 2 (Homo sapiens, UniProt O95136); assay: Antagonist activity at S1P2 receptor expressed in HEK293 cells assessed as inhibition of S1P-induced tango beta-arrestin recruitment preincubated for 30 mins prior S1P addition measured after 16 to 18 hrs by luciferase reporter gene assay; assay type: functional, cell-based
[7] = biological target: Sphingosine 1-phosphate receptor 3 (Homo sapiens, UniProt Q99500); assay: Antagonist activity at S1P3 receptor expressed in HEK293 cells assessed as inhibition of S1P-induced tango beta-arrestin recruitment preincubated for 30 mins prior S1P addition measured after 16 to 18 hrs by luciferase reporter gene assay; assay type: functional, cell-based
[8] = Metabolic stability of the compound in mouse liver microsomes assessed as compound oxidation measuring disappearance of compound at 15 uM after 30 mins by LC/MS/MS analysis; assay type: ADME, Microsome; details: read-out: Drug degradation
Method in brief: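 Incubated in duplicate for 30 min at 37 °C: 15 µM compound, 0.15% DMSO, 0.5 mg/mL mouse liver microsomes, 1 mM NADPH, 100 mM potassium phosphate pH 7.4. Stopped with acetonitrile containing 0.1% formic acid. Parent remaining measured by LC/MS/MS; disappearance calculated relative to no-NADPH controls.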

[9] = Antitumor activity against human MDA-MB-231T cells xenografted in athymic nude mouse assessed as tumor growth inhibition at 100 mg/kg, po qd for 14 days post implantation measured for 14 days; assay type: functional; details: 336 h, read-out: TGI
Method in brief: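 MDA-MB-231T cells grown in DMEM with 10% FBS. 1 x 10⁶ cells in ice-cold HBSS implanted into the mammary fat pad of female athymic nude (NCr) mice, 5-8 wk. Daily oral dosing at 10 mL/kg, solutions made fresh daily. Tumor weight measured twice weekly; TGI calculated against vehicle and staging-day weights; 2-tailed t-test, p<0.05.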

[10] = Drug uptake in nu/nu homozygous mouse plasma at 100 mg/kg, po after 1 hr by HPLC/MS/MS analysis; assay type: ADME, organism-based; design: dose 100 mg/kg, route oral; method in brief: as §1
[11] = Drug uptake in nu/nu homozygous mouse plasma at 100 mg/kg, po after 4 hrs by HPLC/MS/MS analysis; assay type: ADME, organism-based; design: dose 100 mg/kg, route oral; method in brief: as §1

Sequence of Cytochrome P450 3A4 (P08684 whole entry): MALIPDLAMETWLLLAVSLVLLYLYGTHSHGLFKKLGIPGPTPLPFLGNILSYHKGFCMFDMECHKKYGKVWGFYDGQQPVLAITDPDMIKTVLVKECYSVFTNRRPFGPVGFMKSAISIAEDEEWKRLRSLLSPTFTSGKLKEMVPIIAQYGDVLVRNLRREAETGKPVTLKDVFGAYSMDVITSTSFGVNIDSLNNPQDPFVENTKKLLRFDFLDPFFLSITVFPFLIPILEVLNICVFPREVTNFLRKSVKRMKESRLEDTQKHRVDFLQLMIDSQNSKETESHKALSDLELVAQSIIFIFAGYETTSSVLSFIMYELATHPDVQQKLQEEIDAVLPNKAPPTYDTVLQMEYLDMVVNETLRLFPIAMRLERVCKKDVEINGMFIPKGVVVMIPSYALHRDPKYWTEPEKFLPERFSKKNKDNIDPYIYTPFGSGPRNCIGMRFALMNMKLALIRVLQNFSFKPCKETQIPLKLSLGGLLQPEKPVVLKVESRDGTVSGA
T1 sequence (P21453 whole entry): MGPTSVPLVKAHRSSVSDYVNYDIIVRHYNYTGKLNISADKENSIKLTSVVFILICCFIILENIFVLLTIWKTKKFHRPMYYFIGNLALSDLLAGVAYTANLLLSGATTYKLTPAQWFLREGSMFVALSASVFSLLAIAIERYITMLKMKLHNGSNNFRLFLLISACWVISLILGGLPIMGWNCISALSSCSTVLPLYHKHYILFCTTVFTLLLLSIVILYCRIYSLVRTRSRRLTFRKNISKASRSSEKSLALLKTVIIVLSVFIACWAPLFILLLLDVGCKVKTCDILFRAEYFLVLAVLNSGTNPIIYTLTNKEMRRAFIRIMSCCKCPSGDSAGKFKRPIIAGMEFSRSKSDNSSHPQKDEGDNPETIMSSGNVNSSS
Sequence of Sphingosine 1-phosphate receptor 3 (Q99500 whole entry): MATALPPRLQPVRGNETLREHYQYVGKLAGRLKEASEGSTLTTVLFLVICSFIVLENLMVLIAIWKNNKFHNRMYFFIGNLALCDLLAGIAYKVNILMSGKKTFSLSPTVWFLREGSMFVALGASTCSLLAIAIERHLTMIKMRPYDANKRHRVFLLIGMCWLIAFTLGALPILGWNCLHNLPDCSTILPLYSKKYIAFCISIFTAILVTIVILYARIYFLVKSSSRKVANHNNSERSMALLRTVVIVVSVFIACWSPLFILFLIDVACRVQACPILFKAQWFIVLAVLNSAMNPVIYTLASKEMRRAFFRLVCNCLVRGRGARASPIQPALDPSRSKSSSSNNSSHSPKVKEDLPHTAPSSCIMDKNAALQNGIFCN
Sequence of Sphingosine 1-phosphate receptor 2 (O95136 whole entry): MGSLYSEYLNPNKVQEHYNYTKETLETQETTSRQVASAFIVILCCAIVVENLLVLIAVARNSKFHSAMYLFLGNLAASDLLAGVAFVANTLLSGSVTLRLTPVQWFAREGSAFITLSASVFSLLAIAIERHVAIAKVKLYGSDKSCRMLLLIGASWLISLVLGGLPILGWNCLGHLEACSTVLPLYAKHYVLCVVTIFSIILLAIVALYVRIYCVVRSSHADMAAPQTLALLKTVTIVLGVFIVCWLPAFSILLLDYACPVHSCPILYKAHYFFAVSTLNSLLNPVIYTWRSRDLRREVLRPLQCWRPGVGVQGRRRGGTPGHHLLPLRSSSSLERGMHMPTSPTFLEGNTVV
Sequence of Cytochrome P450 2C9 (P11712 whole entry): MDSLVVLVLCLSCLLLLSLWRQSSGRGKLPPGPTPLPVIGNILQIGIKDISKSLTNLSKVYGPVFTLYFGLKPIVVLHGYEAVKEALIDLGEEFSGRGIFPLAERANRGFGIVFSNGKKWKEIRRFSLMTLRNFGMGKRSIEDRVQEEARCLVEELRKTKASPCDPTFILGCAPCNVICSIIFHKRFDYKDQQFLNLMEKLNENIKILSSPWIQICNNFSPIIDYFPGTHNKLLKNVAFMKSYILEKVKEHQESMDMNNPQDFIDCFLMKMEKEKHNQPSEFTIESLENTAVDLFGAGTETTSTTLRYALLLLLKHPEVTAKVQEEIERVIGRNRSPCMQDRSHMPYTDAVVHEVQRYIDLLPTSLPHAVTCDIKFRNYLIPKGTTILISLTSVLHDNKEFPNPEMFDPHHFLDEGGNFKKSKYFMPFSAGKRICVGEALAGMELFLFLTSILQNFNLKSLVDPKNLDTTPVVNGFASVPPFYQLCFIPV
Sequence of Cytochrome P450 2D6 (P10635 whole entry): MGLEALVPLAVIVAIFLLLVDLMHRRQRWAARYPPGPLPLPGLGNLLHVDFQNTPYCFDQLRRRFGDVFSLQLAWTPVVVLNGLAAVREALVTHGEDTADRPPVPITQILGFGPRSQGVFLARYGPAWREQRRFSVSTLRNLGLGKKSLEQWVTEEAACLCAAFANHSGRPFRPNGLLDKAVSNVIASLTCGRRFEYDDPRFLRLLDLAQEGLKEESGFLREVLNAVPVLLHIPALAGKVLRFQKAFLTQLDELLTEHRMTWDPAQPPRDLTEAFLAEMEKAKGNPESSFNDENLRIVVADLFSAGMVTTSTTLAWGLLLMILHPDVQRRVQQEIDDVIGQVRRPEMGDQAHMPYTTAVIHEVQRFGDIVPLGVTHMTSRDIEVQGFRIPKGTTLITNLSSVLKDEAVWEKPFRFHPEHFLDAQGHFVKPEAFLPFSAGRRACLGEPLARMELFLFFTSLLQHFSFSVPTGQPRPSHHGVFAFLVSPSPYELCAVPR

O=C(Cc1cnc[nH]1)N[C@@H](COCc1ccccc1)C(=O)Nc1ccc(-c2ccccc2)cc1 showed an IC50 [1] of over 10000 nM.
O=C(Cc1cnc[nH]1)N[C@@H](CCCc1ccccc1)C(=O)Nc1ccc(Oc2ccccc2)cc1 showed an IC50 [1] of 14 nM.
In the case of C[C@H](NC(=O)Cc1cnc[nH]1)C(=O)Nc1ccc(Oc2ccc(Cl)cc2)cc1, the IC50 [1] is reported as 752 nM.
In the case of O=C(Cc1cnc[nH]1)N[C@@H](Cc1ccccc1)C(=O)Nc1ccc(Oc2ccc(Cl)cc2)cc1, the IC50 [1] is reported as 326 nM.
Work on CN(C(=O)Cc1c[nH]cn1)[C@@H](COCc1ccccc1)C(=O)Nc1ccc(Oc2ccccc2)cc1 yielded an IC50 [1] of 181 nM.
CN(C(=O)[C@H](COCc1ccccc1)NC(=O)Cc1cnc[nH]1)c1ccc(Oc2ccccc2)cc1 showed an IC50 [1] of 8280 nM.
With O=C(Nc1ccc(Oc2ccc(F)cc2)cc1)[C@@H]1CN(Cc2ccccc2)CCN1C(=O)Cc1cnc[nH]1 the IC50 [1] was 84 nM, the concentration at 4 h [2] was 6.3 µM and the concentration at 24 h [3] was 9.2 µM.
O=C(Nc1ccc(Oc2ccc(F)cc2)cc1)[C@@H]1C[C@@H](Cc2ccccc2)CN1C(=O)Cc1cnc[nH]1 showed an IC50 [1] of 84.7 nM, a concentration at 1 h [4] of 26.2 µM and a concentration at 4 h [2] of 9.8 µM. It also gave an IC50 (Cytochrome P450 2C9) of under 205 nM, an IC50 (Cytochrome P450 2D6) of 1180 nM and an IC50 (Cytochrome P450 3A4) of 7150 nM.
For O=C(Nc1ccc(Oc2ccc(F)cc2)cc1)[C@@H]1C[C@@H](c2ccccc2)CN1C(=O)Cc1cnc[nH]1, the IC50 [1] was 158 nM, the concentration at 4 h [2] was 27.2 µM and the concentration at 24 h [3] was 5 µM. It also gave an IC50 (Cytochrome P450 2C9) of 213 nM, an IC50 (Cytochrome P450 2D6) of 663 nM and an IC50 (Cytochrome P450 3A4) of 301 nM.
In the case of O=C(Nc1ccc(Oc2ccc(F)cc2)cc1)[C@@H]1C[C@@H](c2ccccc2)CN1C(=O)Cn1cncn1, the IC50 [1] is reported as 492 nM.
Work on O=C(Nc1ccc(Oc2ccc(F)cc2)cc1)[C@@H]1C[C@@H](Cc2ccccc2)CN1C(=O)Cn1cncn1 yielded an IC50 [1] of 6.8 nM, an IC50 [5] of 45 nM and an IC50 [6] of over 10000 nM. The IC50 [7] was over 10000 nM, the concentration at 4 h [2] was 86.4 µM and the metabolised at 0.5 h, 15 µM [8] was 13%. For the same compound, the concentration at 24 h [3] was 8.3 µM, the IC50 (Cytochrome P450 2C9) was 2290 nM and the IC50 (Cytochrome P450 2D6) was 392 nM. It also gave an IC50 (Cytochrome P450 3A4) of over 20000 nM.
Work on O=C(Nc1ccc(Oc2ccc(F)cc2)cc1)[C@@H]1C[C@@H](Cc2ccc(F)cc2)CN1C(=O)Cn1cncn1 yielded an IC50 [1] of 5.8 nM, an IC50 [5] of 13 nM and an IC50 [6] of over 10000 nM. For the same compound, the IC50 [7] was over 10000 nM, the concentration at 4 h [2] was 104 µM and the metabolised at 0.5 h, 15 µM [8] was 8%. For the same compound, the concentration at 24 h [3] was 18 µM, the IC50 (Cytochrome P450 2C9) was 2190 nM and the IC50 (Cytochrome P450 2D6) was 7370 nM. The IC50 (Cytochrome P450 3A4) was 12600 nM.
In the case of O=C(Nc1ccc(Oc2ccc(F)cc2)cc1)[C@@H]1C[C@H](Cc2ccc(F)cc2)CN1C(=O)Cn1cncn1, the IC50 [1] is reported as 48 nM, the IC50 (Cytochrome P450 2C9) is reported as 1350 nM and the IC50 (Cytochrome P450 2D6) is reported as 3780 nM. The IC50 (Cytochrome P450 3A4) was over 20000 nM.
Work on O=C(Nc1ccc(Oc2ccc(F)cc2)cc1)[C@H]1C[C@H](Cc2ccc(F)cc2)CN1C(=O)Cn1ccnn1 yielded an IC50 [1] of over 1000 nM.
O=C(Nc1ccc(Oc2ccc(F)cc2)cc1)[C@@H]1C[C@@H](Cc2ccc(F)cc2)CN1C(=O)Cn1nccn1 gave an IC50 [1] of 4.8 nM, an IC50 [5] of 21 nM and an IC50 [6] of over 10000 nM. The IC50 [7] was over 10000 nM, the concentration at 4 h [2] was 23 µM and the concentration at 24 h [3] was 2 µM. For the same compound, the IC50 (Cytochrome P450 2C9) was 17400 nM, the IC50 (Cytochrome P450 2D6) was over 50000 nM and the IC50 (Cytochrome P450 3A4) was over 20000 nM. It also gave an inhibition in vivo at 100 mg/kg [9] of 60%.
For CN(CC(=O)NC(COCc1ccccc1)C(=O)Nc1ccc(Oc2ccccc2)cc1)C(=O)c1ccccc1 (racemic), the IC50 [1] was 718 nM, the IC50 [5] was 2800 nM and the IC50 [6] was over 10000 nM. For the same compound, the IC50 [7] was over 10000 nM, the concentration at 1 h [10] was under 0.019 µM and the concentration at 4 h [11] was under 0.019 µM. The metabolised at 0.5 h, 15 µM [8] was 89%.
In the case of O=C(CCCC(=O)c1cccs1)NC(COCc1ccccc1)C(=O)Nc1ccc(Oc2ccccc2)cc1 (racemic), the IC50 [1] is reported as 286 nM.
With O=C(NC(COCc1ccccc1)C(=O)Nc1ccc(Oc2ccccc2)cc1)C1CC1 (racemic) the IC50 [1] was 297 nM.
